Measurements reported in ChEMBL document CHEMBL3867429, “Euphorbesulins A-P, Structurally Diverse Diterpenoids from Euphorbia esula” (J Nat Prod, 2016).

These compounds were tested on Plasmodium falciparum (assay: Antimalarial activity against chloroquine-resistant Plasmodium falciparum Dd2 after 72 hrs by SYBR green-based fluorescence assay). Conditions: Dd2, 72 h.
Format: functional
Outline: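 Growth-inhibition assay of the chloroquine-resistant P. falciparum Dd2 strain over 72 h, read by SYBR Green fluorescence and run under a slightly modified published protocol. Artemisinin served as positive control.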

Row | SMILES | IC50 [µM]
1 | C=C1C[C@]2(O)C(=O)C(C)(C)C[C@H]2[C@@](C)(O)C(=O)[C@@]2(O)C[C@H](C)[C@H](OC(=O)c3ccccc3)[C@@H]2[C@H]1OC(C)=O | > 5
2 | C=C1C[C@]2(O)C(=O)C(C)(C)C[C@H]2[C@@](C)(O)C(=O)[C@@]2(O)C[C@H](C)[C@H](OC(=O)c3ccccc3)[C@@H]2[C@H]1OC(=O)[C@H](C)C(C)C | 2.41
3 | C=C1[C@H](OC(=O)c2ccccc2)[C@@H](O)[C@@H](OC(C)=O)C(C)(C)/C=C/[C@H](C)C(=O)[C@@]2(OC(C)=O)C[C@H](C)[C@H](OC(C)=O)[C@@H]2[C@H]1OC(C)=O | > 5
4 | C=C1[C@H](OC(=O)c2ccccc2)[C@@H](OC(C)=O)[C@@H](OC(C)=O)C(C)(C)/C=C/[C@H](C)C(=O)[C@@]2(OC(C)=O)C[C@H](C)[C@H](OC(C)=O)[C@@H]2[C@H]1OC(=O)c1ccccc1 | 0.12
5 | C=C1[C@H](OC(C)=O)[C@@H](OC(C)=O)[C@@H](OC(C)=O)C(C)(C)/C=C/[C@H](C)C(=O)[C@@]2(OC(C)=O)C[C@@](C)(OC(C)=O)[C@H](OC(=O)c3ccccc3)[C@@H]2[C@H]1OC(C)=O | > 5
6 | C=C1[C@H](OC(C)=O)[C@@H](OC(C)=O)[C@@H](OC(C)=O)C(C)(C)/C=C/[C@H](C)C(=O)[C@]2(OC(C)=O)[C@H]([C@@H](OC(C)=O)[C@@H](C)[C@H]2O)[C@H]1OC(=O)c1ccccc1 | > 5
7 | C=C1[C@H](OC(=O)c2ccccc2)[C@@H](O)[C@@H](OC(C)=O)C(C)(C)/C=C/[C@H](C)C(=O)[C@@]2(OC(C)=O)C[C@@](C)(OC(C)=O)[C@H](OC(C)=O)[C@@H]2[C@H]1OC(C)=O | > 10
8 | C=C1[C@H](OC(C)=O)[C@@H](OC(C)=O)[C@@H](OC(C)=O)C(C)(C)/C=C/[C@H](C)C(=O)[C@]2(OC(C)=O)[C@H]([C@@H](OC(=O)c3ccccc3)[C@@H](C)[C@H]2O)[C@H]1OC(C)=O | > 5
9 | C=C1[C@H](OC(C)=O)[C@@H](OC(C)=O)[C@@H](OC(C)=O)C(C)(C)/C=C/[C@H](C)C(=O)[C@]2(O)[C@H]([C@@H](OC(C)=O)[C@@H](C)[C@H]2OC(C)=O)[C@H]1OC(=O)c1ccccc1 | > 5
10 | C=C1[C@H](OC(=O)c2ccccc2)[C@@H](OC(C)=O)[C@@H](OC(C)=O)C(C)(C)/C=C/[C@H](C)C(=O)[C@]2(OC(C)=O)[C@H]([C@@H](OC(C)=O)[C@](C)(O)[C@H]2O)[C@H]1OC(=O)c1ccccc1 | > 5
11 | C=C1C[C@]2(O)C(=O)C(C)(C)C[C@H]2[C@@](C)(O)C(=O)[C@@]2(O)C[C@H](C)[C@H](OC(=O)c3ccccc3)[C@@H]2[C@H]1OC(=O)c1ccccc1 | > 5
12 | C[C@@H]1CC[C@H]2[C@@H](C)C(=O)O[C@@H]3O[C@@]4(C)CC[C@@H]1[C@]32OO4 [ARTEMISININ] | 0.007
